Results reported in publication PMC8223195 (Molecular Diversity, 2021).

Columns and labels:
hCoV-229E = assay type: cell-based, human corona virus 229E; conditions: […]; (*) mean of three independent experiments ± SEM
LN-229 (glioblastoma) = test: IncuCyte real-time proliferation assay, LN-229; assay type: cell-based; conditions: LN-229, 72 h; * mean of two independent experiments ± SEM
[1] = system: Capan-1 (pancreatic adenocarcinoma); test: IncuCyte real-time proliferation assay, Capan-1; assay type: cell-based; conditions: Capan-1, 72 h; * mean of two independent experiments ± SEM
[2] = system: HCT-116 (colorectal carcinoma); test: IncuCyte real-time proliferation assay, HCT-116; assay type: cell-based; conditions: HCT-116, 72 h; * mean of two independent experiments ± SEM
[3] = system: NCI-H460 (lung carcinoma); test: IncuCyte real-time proliferation assay, NCI-H460; assay type: cell-based; conditions: NCI-H460, 72 h; * mean of two independent experiments ± SEM
[4] = system: DND-41 (acute lymphoblastic leukemia); test: IncuCyte real-time proliferation assay, DND-41; assay type: cell-based; conditions: DND-41, 72 h; * mean of two independent experiments ± SEM
[5] = system: HL-60 (acute myeloid leukemia); test: IncuCyte real-time proliferation assay, HL-60; assay type: cell-based; conditions: HL-60, 72 h; * mean of two independent experiments ± SEM
[6] = system: K-562 (chronic myeloid leukemia); test: IncuCyte real-time proliferation assay, K-562; assay type: cell-based; conditions: K-562, 72 h; * mean of two independent experiments ± SEM
[7] = system: Z-138 (non-Hodgkin lymphoma); test: IncuCyte real-time proliferation assay, Z-138; assay type: cell-based; conditions: Z-138, 72 h; * mean of two independent experiments ± SEM
[8] = system: peripheral blood mononuclear cells (PBMCs); test: In vitro apoptosis induction assay in PBMC; assay type: cell-based; conditions: 72 h
How it was run: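 Counter-screen on normal PBMCs from two healthy donors. Cells were exposed to graded test-compound concentrations with Caspase-3/7 Green Reagent added. Activated intracellular caspase-3/7 cleaves the reagent at its DEVD motif, marking apoptotic cells. Propidium iodide staining separated dead from live cells. Read-out: numbers of apoptotic and dead cells.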

[9] = system: alpha-tubulin in HEp-2 cells; test: Tubulin immune fluorescence staining in HEp-2 cells; assay type: cell-based, human; conditions: HEp-2 cells treated for 3 h

For `COc1ccc(C(=O)C2Sc3nnc(-n4nc(C)cc4C)n3NC2c2ccco2)cc1` (racemic) [Compound 5q, ( ±)-(3-(3,5-Dimethyl-1H-pyrazol-1-yl)-6-(furan-2-yl)-6,7-dihydro-5H-[1,2,4]triazolo[3,4-b][1,3,4]thiadiazin-7-yl)(4-methoxyphenyl)methanone], which EC50 (hCoV-229E) is on record?
The EC50 was > 100000 nM.

What about the IC50 (LN-229 (glioblastoma)) of the same compound?
Its IC50 is 700 ± 90 nM.

What about the IC50 [1] of the same compound?
Its IC50 is 1100 ± 700 nM.

What about the IC50 [2] of the same compound?
The IC50 was 1000 ± 400 nM.

What about the IC50 [3] of the same compound?
The IC50 was 2500 ± 200 nM.

And the IC50 [4]?
The IC50 was 600 ± 200 nM.

What about the IC50 [5] of the same compound?
Its IC50 is 2000 ± 400 nM.

And the IC50 [6]?
The IC50 was 2300 ± 1600 nM.

What about the IC50 [7] of the same compound?
The IC50 was 400 ± 5 nM.

What about the “viability of normal PBMCs” value ([8]; PBMC from two healthy donors, 100 to 0.16 µM) of the same compound?
The value was “did not inhibit the viability”.

And the “number of apoptotic and dead cells” value ([8]; PBMC, 100 µM, caspase-3/7 and PI)?
The value was “small increase in the number of apoptotic and dead cells”.

What about the polymerization of tubulin [9] of the same compound?
Its polymerization of tubulin is “inhibit the polymerization of tubulin in a dose-dependent manner”.

And the CC50 (HEL 299 cells)?
The CC50 was < 800 nM.
